Fewer inactive variants are shown than the library holds. Where only a bound is given, the exact number is not on record here.

B1: tRNA (parent)
chain: GUUCCGUUGGCGUAAUGGUAACGCGUCUCCCUCCUAAGGAGAAGACUGCGGGUUCGAGUCCCGUACGGAACG

In the data set the parent is B1. The data set can be described thus: yeast fitness relative to wild type (ratio to wild type); higher = fitter; tRNA-Arg(CCU), competitive growth, 37 C, YPD. The gist of the method: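 Variants of the tRNA-Arg(CCU) gene, chemically synthesised with a 3% per-site mutation rate at 69 sites, were placed at the native genomic locus in Saccharomyces cerevisiae. The pooled strains were competed in YPD at 37°C for 24 hours in six parallel replicates. Gene amplicons from the start population and from each end population were read by 100-nucleotide paired-end sequencing. Darwinian fitness relative to wild type came from changes in genotype frequencies; genotypes needed ≥ 100 starting reads, and estimates < 0.5 were set to 0.5.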
Regarding C4A C27U U28G C33G A36G G50C C66U, the yeast fitness is ≤ 0.5. For the variant C4A C22A, the yeast fitness was determined as 0.706.

Take C4A U7A U8G A45C A65G C66G: the yeast fitness is ≤ 0.5. The result for C4A G17A G51C G63A reads ≤ 0.5; that for C4A G9A C22A C27G U54A, ≤ 0.5. The result for C4A A14G C24U U32G A43G A65U reads ≤ 0.5; that for C4A C27G G52A, 0.713. The result for C4A C11U A45U C66U reads ≤ 0.5; that for C4A G6A G50A, ≤ 0.5.

As to C4A G44C G51A G58C U59A, the yeast fitness was ≤ 0.5. The result for U3G U16C G39C A45C C49G C62G reads ≤ 0.5.

As for C4G A15C C30A A42C G56A A57U, the yeast fitness is ≤ 0.5. In the case of C4A C31U C34A A40G it was ≤ 0.5; in that of C4A U16G C30A, 0.62. In the case of C4A C11U C34G C62A it was 0.748; in that of C4A C27G A42G U53A, ≤ 0.5.

C4A G17C G23C A45C U54C: the yeast fitness is ≤ 0.5. The result for C4A A15G C62U reads 0.594. In the case of C4A C11G it was 0.769; in that of C4A C46G C61A, 0.522. On to C4A C5U C22U C34A A65U, for which the yeast fitness is ≤ 0.5. In the case of C4G A15G C22G G23A C49A it was ≤ 0.5; in that of C4A C5G U53A, ≤ 0.5; in that of C4A C27U U28G C33G A36G, 0.533.

On to C4A C33U, for which the yeast fitness was determined as 0.754. Turning to C4A U32C C46G C62A, the yeast fitness is ≤ 0.5. The result for C4A G9A G18C C22A A69C reads ≤ 0.5; that for C4G A15G, 0.732; that for C4A U8C G51C, ≤ 0.5. Consider C4A C5U C22U C34A C61G, for which the yeast fitness is ≤ 0.5.

Consider C4A A42U A57U G58C, for which the yeast fitness is ≤ 0.5. The result for C4A A14U A20C U28G G67A A70G reads ≤ 0.5; that for C4A U8C G18C C33U, ≤ 0.5; that for C4A G18C C33G, 0.591. In the case of C4A G41C C49U it was ≤ 0.5; in that of U3C U26C A42U C60G G67A, ≤ 0.5; in that of C4A C46G C55G, ≤ 0.5. The result for C4A U16C G17A U32C reads ≤ 0.5. For C4A C29A, the yeast fitness was found to be 0.637. For U3G C30U G48C A65U G68C, the yeast fitness is ≤ 0.5. The result for C4A U16A A37G A69U reads ≤ 0.5; that for C4A C31G A45G G50C, 0.576; that for C4A C5U U8C, ≤ 0.5. In the case of C4A C22U A40G A43U C46G C49G C62U it was 0.527. In the case of C4A C5U C30U A45G it was 0.516; in that of C4A A20U A43U A57C, ≤ 0.5; in that of C4A C5U C24U U53A A65G, ≤ 0.5. In the case of C4A C31G C62G G68C, the yeast fitness is ≤ 0.5.

Turning to C4A G10C A57U, the yeast fitness is ≤ 0.5.

In the case of C4G A14C G25C U32C A45U A57U, the yeast fitness was ≤ 0.5. In the case of C4A U19G A36C it was 0.506; in that of C4G A14C G48C A69U A70G, ≤ 0.5. In the case of C4G A20U C46U it was 0.614; in that of C4A U28A C31G U35A U47A U54A, ≤ 0.5; in that of C4A A14U A20C U28G G58C C61A, ≤ 0.5. In the case of U3C U16G G18A A43C U53A it was ≤ 0.5; in that of C4A A43C G51A G56C, 0.516.

Regarding U3G G6A U8C, the yeast fitness is ≤ 0.5. The result for C4A A42G C60G reads 0.53; that for C4A U64A, 0.815. For C4A G23A U28A G48A A70C, the yeast fitness was ≤ 0.5. In the case of C4A G10A A21G C22G A65G, the yeast fitness is ≤ 0.5. In the case of U3G U13G C30A C31A it was ≤ 0.5; in that of C4A C11G C31U G38C G52A C66G, 0.649.

As to U3G U13C C33G, the yeast fitness is ≤ 0.5. In the case of C4A A14G U64A A70C it was ≤ 0.5; in that of C4A U19C U35C G48A, ≤ 0.5; in that of C4G A15G A20G G23A C34G G67A, ≤ 0.5. The result for C4A C5A C22A U28G C33G A57G reads ≤ 0.5.

As to C4A A42U A69U, the yeast fitness turned out to be 0.625. The result for C4A G10A C31A reads ≤ 0.5. In the case of C4A G6A A40G U53G C62G C66U it was 0.6; in that of C4A U47C, 0.773.

As for C4G A20C U26G C33U G44C U59A, the yeast fitness is ≤ 0.5. In the case of C4A U13C G23C C34G A45G U53C U64A it was 0.675; in that of C4A G6A G68A, ≤ 0.5. The result for C4A A37C reads 0.707; that for C4A U8G A69U, ≤ 0.5; that for U3G C33U A42G A57U C61A, ≤ 0.5.

With C4G A14G C27U A42U, the yeast fitness is ≤ 0.5.

On to C4A U19G A70C, for which the yeast fitness amounted to 0.854. The result for C4A U26G C29G U47G U59G reads ≤ 0.5; that for C4A U35C G48C C55U G56A, 0.51; that for C4A C55G, 0.55.

For the origin of these results see the RNAGym collection of RNA variant scans (doi:10.1126/science.aae0568).
